Assay [1] has as its target T1, Serine/threonine-protein kinase B-raf (Homo sapiens, UniProt P15056, V600E). The experiment in a line: Inhibition of BRAF V600E mutant-mediated ERK phosphorylation in human WM266.4 cells. The class given is cell-based.
A short description of assay [2]: Antiproliferative activity against human WM266.4 cells after 6 days by SRB assay. To be noted: WM 266-4, 144 h. In kind it is functional. In a few lines:
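SRB cell proliferation assay on WM266.4 melanoma cells, which carry mutant BRAF. Growth inhibition is reported as GI50.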
In general terms: In SRB staining, fixed cells bind dye roughly in proportion to their protein.

In assay [3] the target is T1, Serine/threonine-protein kinase B-raf. The assay is described as follows: Inhibition of human BRAF V600E mutant expressed in Sf9 cells.
The nature of assay [4]: Antiproliferative activity against human WM1361 cells after 5 days by SRB assay. The note with it: WM1361, 120 h.
Assay [5] in a line: Antiproliferative activity against human WM266.4 cells after 5 days by SRB assay. To be noted: WM 266-4, 120 h.

One may read the IC50 as the concentration that gives 50% inhibition. Lower therefore signals greater potency in that assay. As a reminder, the GI50 is the concentration that inhibits growth by half. Higher therefore signals lower sensitivity of the cells.

T1 sequence (P15056 2-766 V600E limits assumed): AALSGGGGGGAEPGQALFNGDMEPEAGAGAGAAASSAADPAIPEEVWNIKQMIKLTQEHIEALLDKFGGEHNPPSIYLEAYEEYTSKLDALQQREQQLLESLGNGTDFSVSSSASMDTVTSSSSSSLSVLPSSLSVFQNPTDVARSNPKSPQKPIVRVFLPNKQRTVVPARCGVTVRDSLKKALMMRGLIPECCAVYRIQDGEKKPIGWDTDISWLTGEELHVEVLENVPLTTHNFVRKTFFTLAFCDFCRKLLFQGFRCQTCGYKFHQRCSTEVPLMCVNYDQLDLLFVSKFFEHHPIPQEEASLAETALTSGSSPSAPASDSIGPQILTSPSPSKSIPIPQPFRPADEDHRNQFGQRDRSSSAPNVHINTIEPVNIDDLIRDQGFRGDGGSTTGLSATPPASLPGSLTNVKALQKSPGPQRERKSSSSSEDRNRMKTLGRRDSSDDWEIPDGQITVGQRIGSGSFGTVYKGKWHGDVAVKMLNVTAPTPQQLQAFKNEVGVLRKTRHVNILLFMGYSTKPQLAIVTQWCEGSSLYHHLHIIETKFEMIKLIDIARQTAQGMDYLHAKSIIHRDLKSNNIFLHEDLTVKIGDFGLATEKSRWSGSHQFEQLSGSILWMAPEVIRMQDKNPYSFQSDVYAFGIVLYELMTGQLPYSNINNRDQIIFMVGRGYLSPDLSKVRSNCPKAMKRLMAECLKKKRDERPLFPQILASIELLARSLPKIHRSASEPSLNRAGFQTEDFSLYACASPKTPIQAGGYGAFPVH

Take `O=C(Nc1cccc(Oc2ccnc3[nH]c(=O)[nH]c23)c1)c1cnn(-c2ccccc2)c1C(F)(F)F`: the IC50 in assay [1] was 38 µM; in assay [3] it was above 100 µM. This compound displayed a GI50 in assay [2] of 3.3 µM.

Consider `O=C(Nc1cccc(Oc2ccnc3[nH]c(=O)[nH]c23)c1)c1ccc2nsnc2c1`, for which the IC50 in assay [1] and in assay [3] was above 100 µM in each case. This compound also returned a GI50 in assay [2] of 8.3 µM.

Take `O=C(Nc1cccc(Oc2ccnc3[nH]c(=O)[nH]c23)c1)c1cccc2ccccc12`: the values for the IC50 in assay [1] and in assay [3] were 29 µM and 0.92 µM, respectively. In addition, it took 23 µM to inhibit growth in assay [2] by half (GI50).

With `O=C(Nc1cccc(Oc2ccnc3[nH]c(=O)[nH]c23)c1)c1ccccc1`, the IC50 was above 100 µM in assay [1] and 25.2 µM in assay [3]. For the same compound, the GI50 in assay [2] was determined as 1.54 µM.

Turning to `O=C(Nc1cccc(Oc2ccnc3[nH]c(=O)[nH]c23)c1)c1ccnn1-c1ccccc1`, the IC50 in assay [1] was 92 µM; in assay [3], above 100 µM. For the same compound, it took 15.6 µM to inhibit growth in assay [2] by half (GI50).

On to `O=C(Nc1cc(C(F)(F)F)ccc1F)c1cccc(Oc2ccnc3[nH]c(=O)[nH]c23)c1`, for which the IC50 in assay [1] was determined as 35 µM; in assay [3], 4.7 µM. In assay [2], the GI50 amounted to 31 µM.

As for `O=C(Nc1cccc(Oc2ccnc3[nH]c(=O)[nH]c23)c1)c1ccc(Cl)c(C(F)(F)F)c1`, the IC50 came out at 28 µM in assay [1] and 0.124 µM in assay [3]. The compound further yielded a GI50 in assay [2] of 13.4 µM.

Turning to `O=C(Nc1cccc(Oc2ccnc3[nH]c(=O)[nH]c23)c1)c1cccc2c1OCCCO2`, the IC50 in assay [1] and in assay [3] was above 100 µM in each case. In assay [2], this compound showed a concentration for 50% growth inhibition (GI50) of 48 µM.

As for `CC(C)(C)c1cccc(C(=O)Nc2cccc(Oc3ccnc4[nH]c(=O)[nH]c34)c2)c1`, the IC50 in assay [1] was 3.5 µM; in assay [3] it was 0.017 µM. The same compound registered a 50% growth inhibitory concentration (GI50) in assay [2] of 1.83 µM.

For `O=C(Nc1cccc(Oc2ccnc3[nH]c(=O)[nH]c23)c1)Nc1ccc(Cl)c(C(F)(F)F)c1`, the IC50 came to 10.7 µM in assay [1] and 0.015 µM in assay [3]. The same compound showed a GI50 in assay [2] of 4.2 µM.

Consider `O=C(CCc1ccccc1)Nc1cccc(Oc2ccnc3[nH]c(=O)[nH]c23)c1`, for which the IC50 in assay [1] is above 100 µM; in assay [3], 94 µM. For the same compound, in assay [2], growth was halved (GI50) at 30.9 µM.

Take `O=C(Nc1cccc(OC(F)(F)F)c1)c1cccc(Oc2ccnc3[nH]c(=O)[nH]c23)c1`: the IC50 in assay [1] stood at 14.6 µM; in assay [3], 0.048 µM. In assay [2], this compound returned a GI50 of 2.4 µM.

For `O=C(Nc1cccc(Oc2ccnc3[nH]c(=O)[nH]c23)c1)c1cc(Cl)cc(OC(F)(F)F)c1`, the IC50 is 14.6 µM in assay [1] and 0.071 µM in assay [3]. This compound came in with a GI50 in assay [2] of 6.5 µM.

With `Cc1ccc(NC(=O)c2cccc(OC(F)(F)F)c2)cc1Oc1ccnc2[nH]c(=O)[nH]c12`, the figures for the IC50 in assay [1] and in assay [3] were above 100 µM and above 10 µM, respectively. In assay [2], this compound returned a 50% growth inhibitory concentration (GI50) of 38 µM.

`O=C(Nc1cccc(Oc2ccnc3[nH]c(=O)[nH]c23)c1)c1ccnc(Cl)c1`: the IC50 in assay [1] was above 100 µM; in assay [3], 93 µM. This compound also yielded a GI50 in assay [2] of 25 µM.

As for `O=C(Nc1cccc(Oc2ccnc3[nH]c(=O)[nH]c23)c1)c1cccc(Br)c1`, the IC50 in assay [1] was found to be 100 µM; in assay [3], 1.56 µM. The GI50 in assay [2] stood at 0.907 µM.

Consider `O=C(Nc1cc(F)cc(Oc2ccnc3[nH]c(=O)[nH]c23)c1)c1cccc(OC(F)(F)F)c1`, for which the IC50 in assay [1] worked out at 16 µM; in assay [3], 0.033 µM. This compound also registered a GI50 in assay [2] of 2.4 µM.

In the case of `O=C(Nc1cccc(Oc2ccnc3[nH]c(=O)[nH]c23)c1)c1ccc(F)c(OC(F)(F)F)c1`, the IC50 amounted to 27.7 µM in assay [1] and 0.049 µM in assay [3]. Besides, it took 7.4 µM to inhibit growth in assay [2] by half (GI50).

`CC(C)c1cc(C(=O)Nc2cccc(Oc3ccnc4[nH]c(=O)[nH]c34)c2)n(-c2ccccc2)n1`: the IC50 in assay [1] came to 13.7 µM; in assay [3], 0.087 µM. Moreover, the 50% growth inhibitory concentration (GI50) in assay [2] stood at 5.7 µM.

Consider `O=C(Nc1ccc(Cl)c(C(F)(F)F)c1)c1cccc(Oc2ccnc3[nH]c(=O)[nH]c23)c1`, for which the IC50 was found to be 8.2 µM in assay [1] and 0.09 µM in assay [3]. Further, the GI50 in assay [2] was 7.3 µM.

On to `O=C(Cc1cccc(OC(F)(F)F)c1)Nc1cccc(Oc2ccnc3[nH]c(=O)[nH]c23)c1`, for which the concentration for half-maximal inhibition (IC50) was 12.8 µM in assay [1] and above 10 µM in assay [3]. The same compound had a GI50 in assay [2] of 29.4 µM.

In the case of `CNC(=O)c1cc(Oc2ccc(NC(=O)Nc3ccc(Cl)c(C(F)(F)F)c3)cc2)ccn1` [SORAFENIB], the GI50 in assay [4] came to 4.34 µM; in assay [5], 4.93 µM.

Take `O=C(Nc1cccc(Oc2ccnc3[nH]c(=O)[nH]c23)c1)c1cc(OC(F)(F)F)ccc1F`: the figures for the IC50 in assay [1] and in assay [3] were 15 µM and 0.043 µM, respectively. In assay [2], this compound displayed a GI50 of 1.2 µM.

As for `O=c1[nH]c2nccc(Oc3cccc(NS(=O)(=O)c4ccccc4)c3)c2[nH]1`, the IC50 in assay [1] was determined as 29.6 µM; in assay [3], 1.66 µM. This compound showed a GI50 in assay [2] of 0.175 µM.

For `O=C(Nc1cc(Cl)cc(Oc2ccnc3[nH]c(=O)[nH]c23)c1)c1cccc(OC(F)(F)F)c1`, the IC50 was determined as 11.3 µM in assay [1] and 0.033 µM in assay [3]. Moreover, growth in assay [2] was halved (GI50) at 1.9 µM.

Consider `O=C(Nc1cccc(Oc2ccnc3[nH]c(=O)[nH]c23)c1)c1cccc(N2CCCCC2)c1`, for which the figures for the IC50 in assay [1] and in assay [3] were 15.4 µM and 0.047 µM, respectively. The same compound gave a GI50 in assay [2] of 9.6 µM.

Take `Cc1ccc(-n2nc(C(F)(F)F)cc2NC(=O)Nc2cccc(Oc3ccnc4[nH]c(=O)[nH]c34)c2)cc1`: the IC50 in assay [1] was found to be 4.8 µM; in assay [3] it was 0.4 µM. The compound also displayed a GI50 in assay [2] of 4.28 µM.

Consider `O=C(Nc1cc(Oc2ccnc3[nH]c(=O)[nH]c23)ccc1Cl)c1cccc(OC(F)(F)F)c1`, for which the 50% inhibitory concentration (IC50) is above 100 µM in assay [1] and 0.24 µM in assay [3]. The same compound displayed a 50% growth inhibitory concentration (GI50) in assay [2] of 35 µM.

In the case of `Cc1ccc(-n2nc(C(C)(C)C)cc2NC(=O)Nc2cccc(Oc3ccnc4[nH]c(=O)[nH]c34)c2)cc1`, the IC50 in assay [1] came out at 0.83 µM; in assay [3], 0.128 µM. The compound also yielded a GI50 in assay [2] of 0.705 µM.

Take `CC(C)(C)c1cc(C(=O)Nc2cccc(Oc3ccnc4[nH]c(=O)[nH]c34)c2)n(-c2ccccc2)n1`: the IC50 was found to be 13.7 µM in assay [1] and 0.274 µM in assay [3]. Also, in assay [2], growth was halved (GI50) at 3.1 µM.

As for `O=C(Nc1cccc(Oc2ccnc3[nH]c(=O)[nH]c23)c1)Nc1cc(C(F)(F)F)ccc1N1CCOCC1`, the IC50 amounted to 42 µM in assay [1] and 0.74 µM in assay [3]. Further, the concentration for 50% growth inhibition (GI50) in assay [2] came out at 16.7 µM.

Regarding `O=C(Nc1cccc(Oc2ccnc3[nH]c(=O)[nH]c23)c1)c1ccc(Cl)cc1`, the IC50 in assay [1] is above 100 µM; in assay [3], 68 µM. The GI50 in assay [2] came to 9.1 µM.

On to `O=C(Nc1cccc(OC(F)(F)C(F)F)c1)c1cccc(Oc2ccnc3[nH]c(=O)[nH]c23)c1`, for which the half-maximal inhibitory concentration (IC50) in assay [1] is 8 µM; in assay [3], 0.24 µM. Further, the GI50 in assay [2] is 0.677 µM.

On to `O=c1[nH]c2nccc(Oc3cccc(NCc4cccc(OC(F)(F)F)c4)c3)c2[nH]1`, for which the figures for the IC50 in assay [1] and in assay [3] were above 100 µM and above 10 µM, respectively. The compound further gave a GI50 in assay [2] of 0.74 µM.

Take `O=C(Nc1cccc(Oc2ccnc3[nH]c(=O)[nH]c23)c1)c1cccc(SC(F)(F)F)c1`: the values for the IC50 in assay [1] and in assay [3] were 6.48 µM and 0.005 µM, respectively. In assay [2], this compound had a GI50 of 5.1 µM.

On to `O=C(Cc1cccc(C(F)(F)F)c1)Nc1cccc(Oc2ccnc3[nH]c(=O)[nH]c23)c1`, for which the figures for the IC50 in assay [1] and in assay [3] were 17.8 µM and above 10 µM, respectively. In assay [2], this compound registered a GI50 of 25.7 µM.

In the case of `O=c1[nH]c2nccc(Oc3cccc(NS(=O)(=O)c4cccc(C(F)(F)F)c4)c3)c2[nH]1`, the values for the IC50 in assay [1] and in assay [3] were 57 µM and 15.4 µM, respectively. The same compound had a GI50 in assay [2] of 0.83 µM.

The values are drawn from ChEMBL document CHEMBL1157573, “BRAF inhibitors based on an imidazo[4,5]pyridin-2-one scaffold and a meta substituted middle ring” (J Med Chem, 2010).
